Measured values reported in ChEMBL document CHEMBL1132613 (J Med Chem, 1999).

What was measured:
[1] = target: T1, 5-hydroxytryptamine receptor 1A (Rattus norvegicus, UniProt P19327); assay: Compound was tested for the displacement of [3H]-8-OH- DPAT from rat brain 5-hydroxytryptamine 1A receptor
T1 sequence (P19327 whole entry): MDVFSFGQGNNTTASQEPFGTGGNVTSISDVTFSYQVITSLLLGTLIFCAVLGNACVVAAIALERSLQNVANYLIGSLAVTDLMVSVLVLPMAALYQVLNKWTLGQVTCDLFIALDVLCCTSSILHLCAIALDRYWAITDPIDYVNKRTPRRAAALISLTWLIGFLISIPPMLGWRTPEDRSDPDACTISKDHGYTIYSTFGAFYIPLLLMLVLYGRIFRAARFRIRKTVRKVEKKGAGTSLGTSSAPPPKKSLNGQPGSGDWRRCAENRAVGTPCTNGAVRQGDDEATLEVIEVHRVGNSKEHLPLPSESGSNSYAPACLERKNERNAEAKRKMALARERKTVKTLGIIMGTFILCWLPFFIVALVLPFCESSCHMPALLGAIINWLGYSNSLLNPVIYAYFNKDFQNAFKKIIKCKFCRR
Method in brief: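 Pooled rat hippocampal membranes were preincubated at 37 °C. Buffer was 50 mM Tris HCl pH 7.4 with 0.5 mM Na2EDTA, 10 mM MgCl2, 0.1% Na ascorbate and pargyline. 200–400 μg protein was incubated with [3H]-8-OH-DPAT for 15 min at 37 °C, then GF/C filtered and scintillation counted. Nonspecific binding was defined with 10 μM 5-HT. Triplicate tubes.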

[2] = target: T2, 5-hydroxytryptamine receptor 2C (Homo sapiens, UniProt P28335); assay: Compound was tested for the displacement of [125I]DOI from cloned human 5-hydroxytryptamine 2C receptor
T2 sequence (P28335 whole entry): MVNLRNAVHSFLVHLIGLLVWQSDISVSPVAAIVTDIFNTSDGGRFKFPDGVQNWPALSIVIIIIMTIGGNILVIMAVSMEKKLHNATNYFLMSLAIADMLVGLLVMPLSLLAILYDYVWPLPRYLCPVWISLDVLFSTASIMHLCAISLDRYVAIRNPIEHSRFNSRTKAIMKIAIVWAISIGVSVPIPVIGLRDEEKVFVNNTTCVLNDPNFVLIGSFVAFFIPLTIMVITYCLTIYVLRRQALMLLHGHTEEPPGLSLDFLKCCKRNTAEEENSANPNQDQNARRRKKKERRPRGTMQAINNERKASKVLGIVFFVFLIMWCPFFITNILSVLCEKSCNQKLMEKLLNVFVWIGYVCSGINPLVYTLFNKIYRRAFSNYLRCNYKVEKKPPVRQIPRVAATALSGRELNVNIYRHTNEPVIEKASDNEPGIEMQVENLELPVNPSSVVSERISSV
Method in brief: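 Membranes from AV12 hamster fibroblasts stably expressing human 5-HT2A or 5-HT2C. [125I]DOI was about 0.07–0.15 nM final. Buffer was 50 mM Tris-HCl pH 7.4 with 10 μM pargyline, 9.75 mM MgCl2, 0.5 mM Na2-EDTA and 0.1% Na ascorbate. Incubation was 30 min at 37 °C with about 40 μg protein (2A) or 30 μg (2C). Nonspecific binding used 1 μM ketanserin (2A) or 10 μM mianserin (2C). Read by gamma counting; sigmoid nonlinear regression.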

[3] = system: Rattus norvegicus; assay: Percentage of animals failing to emit 50 lever presses within 15 min in DOI trained rats at a compound dose of 16 mg/kg; assay type: functional
Method in brief: (§1)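 Male Sprague–Dawley rats (200–220 g) in a two-lever, FR50 food-reinforced task. Rats were trained to discriminate saline from LSD tartrate (0.08 mg/kg), DOI HCl (0.4 mg/kg) or LY293284 (0.025 mg/kg) in 15-min sessions. %SDL is the share of rats making over 80% of presses on the drug lever. %D is the share failing to make 50 presses within 15 min. ED50 by Litchfield–Wilcoxon log-probit.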

[4] = system: Rattus norvegicus; assay: Percentage of animals failing to emit 50 lever presses within 15 min in […] trained rats at a compound dose of 16 mg/kg; assay type: functional
Method in brief: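 Two-lever drug discrimination in male Sprague–Dawley rats (200–220 g at start), trained against saline on LSD tartrate (0.08 mg/kg), DOI HCl (0.4 mg/kg) or LY293284 (0.025 mg/kg). FR50 food-pellet reinforcement, levers counterbalanced, 15-min sessions at 22–24 °C. %D is the share of tested rats not completing 50 lever presses within 15 min.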

[5] = system: Rattus norvegicus; assay: Percentage of animals emitting >80% of lever presses in DOI trained rats at a compound dose of 12.6 uM/Kg; assay type: functional; method in brief: as §1
[6] = system: Rattus norvegicus; assay: Percentage of animals emitting >80% of lever presses in LSD trained rats at a compound dose of 25.3 uM/Kg; assay type: functional; method in brief: as §1
[7] = system: Rattus norvegicus; assay: Percentage of animals emitting >80% of lever presses in LSD trained rats at a compound dose of 12.6 uM/Kg; assay type: functional; method in brief: as §1

CN(C)CCc1c[nH]c2sccc12
Ki [1]: 184 nM
Ki [2]: 102 nM
D [3]: 50%
D [4]: 0%
SDL [5]: 0%
SDL [6]: 9%
SDL [7]: 16.7%
